In ChEMBL document CHEMBL1135527, “Synthesis and evaluation of 2'-substituted 4-(4'-carboxy- or 4'-carboxymethylbenzylidene)-N-acylpiperidines: highly potent and in vivo active steroid 5alpha-reductase type 2 inhibitors” (J Med Chem, 2002):
pIC50: −log10 of the molar value.

What was measured:
[1] = target: T1, 3-oxo-5-alpha-steroid 4-dehydrogenase 1 (Rattus norvegicus) (UniProt P24008); assay: Inhibition of Steroid 5-alpha-reductase type I of rat ventral prostate (RVP); type: tissue-based; design: concentration or dose not given beside the values; conditions: Prostate gland, concentration not given here
T1 sequence (whole entry): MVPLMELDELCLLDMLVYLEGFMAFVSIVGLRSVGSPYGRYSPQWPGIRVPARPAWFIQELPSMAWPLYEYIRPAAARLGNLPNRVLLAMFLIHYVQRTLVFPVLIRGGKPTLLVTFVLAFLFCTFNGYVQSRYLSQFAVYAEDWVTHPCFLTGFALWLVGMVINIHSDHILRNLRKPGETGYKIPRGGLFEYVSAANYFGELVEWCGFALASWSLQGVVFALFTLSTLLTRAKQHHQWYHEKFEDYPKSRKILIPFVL
Outline: (§1)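 Rat ventral prostate 105000g pellet made in 20 mM phosphate pH 6.6 with […] and 1 mM DTT at 0–4 °C. About 250 μg protein incubated 30 min at 37 °C in 40 mM phosphate pH 6.6 with 200 μM NADPH, 0.21 μM [1,2-³H]testosterone and 2% DMSO. Ether extraction, radio-HPLC of T and DHT. % inhibition at 10 μM or IC50; duplicates.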

[2] = target: T2, 3-oxo-5-alpha-steroid 4-dehydrogenase 1 (Homo sapiens) (UniProt P18405); assay: Inhibition of Steroid 5-alpha-reductase type I of human DU 145 prostatic tumor cell line, at 10 uM
T2 sequence (whole entry): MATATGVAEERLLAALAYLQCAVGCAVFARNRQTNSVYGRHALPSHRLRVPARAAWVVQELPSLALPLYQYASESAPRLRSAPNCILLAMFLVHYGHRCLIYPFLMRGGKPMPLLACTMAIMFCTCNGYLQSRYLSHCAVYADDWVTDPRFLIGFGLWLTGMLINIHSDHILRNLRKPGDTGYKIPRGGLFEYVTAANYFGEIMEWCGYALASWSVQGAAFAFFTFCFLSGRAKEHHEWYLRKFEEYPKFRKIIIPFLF
Outline: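 Intact DU145 cells (type 1 source) seeded at 180 000/well and left to adhere overnight. Compound added in DMSO to complete medium, then 6 h at 37 °C in 5% CO2 with [³H]androstenedione, 5 nM. Medium extracted twice with ether, steroids separated by radio-HPLC. Product formed expressed as % of triplicate no-inhibitor controls; screened at 10 μM.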

[3] = target: T3, 3-oxo-5-alpha-steroid 4-dehydrogenase 2 (Rattus norvegicus) (UniProt P31214); assay: (§2) Inhibition of Steroid 5-alpha-reductase type 2 of rat ventral prostate (RVP); design: concentration or dose not given beside the values; conditions: Prostate gland, concentration not given here
T3 sequence (whole entry): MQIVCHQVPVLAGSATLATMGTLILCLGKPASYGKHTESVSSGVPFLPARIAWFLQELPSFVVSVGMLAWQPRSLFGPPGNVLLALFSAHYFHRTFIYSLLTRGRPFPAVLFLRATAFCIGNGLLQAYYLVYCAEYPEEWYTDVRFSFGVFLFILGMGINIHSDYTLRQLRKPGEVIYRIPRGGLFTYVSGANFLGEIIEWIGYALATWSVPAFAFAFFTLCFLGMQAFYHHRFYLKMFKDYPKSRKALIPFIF
Outline: (§3)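 Type 2 source: rat ventral prostate homogenized in citrate buffer pH 5.5, 105000g pellet. About 250 μg protein incubated 30 min at 37 °C in 40 mM citrate pH 5.5 with 200 μM NADPH, 0.21 μM [1,2-³H]testosterone and 2% DMSO. NaOH stop, ether extraction, radio-HPLC of T/DHT. Result given as % inhibition at 10 μM or IC50, run in duplicate.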

[4] = target: T4, 3-oxo-5-alpha-steroid 4-dehydrogenase 2 (Homo sapiens) (UniProt P31213); assay: Percent of inhibition at 10 benign prostatic hyperplasia (BPH) tissue; conditions: concentration not given here
T4 sequence (whole entry): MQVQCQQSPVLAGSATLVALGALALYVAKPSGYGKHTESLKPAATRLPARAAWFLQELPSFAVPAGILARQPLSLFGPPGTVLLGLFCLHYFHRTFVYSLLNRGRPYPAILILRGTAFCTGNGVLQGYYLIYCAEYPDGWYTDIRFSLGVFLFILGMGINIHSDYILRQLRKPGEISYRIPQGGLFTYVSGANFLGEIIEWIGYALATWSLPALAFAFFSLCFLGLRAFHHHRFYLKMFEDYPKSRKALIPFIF
Outline: (§4)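 Human BPH prostate 105000g pellet (nuclei, mitochondria, microsomes) prepared in citrate buffer pH 5.5. Incubation of about 125 μg protein for 30 min at 37 °C in 40 mM citrate pH 5.5 with 100 μM NADPH, 0.21 μM [1,2-³H]testosterone and 2% DMSO. Reaction stopped with NaOH, steroids extracted with ether, T/DHT separated by radio-HPLC. Single 10 μM test or IC50; duplicates.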

[5] = target: T5, 3-oxo-5-alpha-steroid 4-dehydrogenase 2 (Homo sapiens, UniProt P31213); assay: Inhibition of Steroid 5-alpha-reductase type 2 from human benign prostatic hyperplasia (BPH) tissue; outline: as §4
T5 sequence (P31213 whole entry): T4 sequence (whole entry)

[6] = target: T6, 3-oxo-5-alpha-steroid 4-dehydrogenase 2 (Rattus norvegicus, UniProt P31214); assay: as §2; type: tissue-based, Prostate gland; outline: as §3
T6 sequence (P31214 whole entry): T3 sequence (whole entry)

[7] = target: T7, 3-oxo-5-alpha-steroid 4-dehydrogenase 1 (Rattus norvegicus, UniProt P24008); assay: Inhibition of Steroid 5-alpha-reductase type I from rat ventral prostate (RVP); type: tissue-based, Prostate gland; outline: as §1
T7 sequence (P24008 whole entry): T1 sequence (whole entry)

[8] = target: 3-oxo-5-alpha-steroid 4-dehydrogenase 2 (Homo sapiens, UniProt P31213); assay: In vitro inhibitory activity against Steroid 5-alpha-reductase type 2 of human benign prostatic hyperplasia (BPH) tissue; outline: as §4
[9] = target: T4, 3-oxo-5-alpha-steroid 4-dehydrogenase 2 (Homo sapiens); assay: Percent of inhibition against Steroid 5-alpha-reductase type 2 of human uM; conditions: concentration not given here; outline: as §4
Rattus norvegicus [10] = assay: Mean percentage of inhibition of the T-induced hypertrophic response was calculated according to the equation %inhibition = 100 x (Ct-D)/(Ct-Cc) at a dose 11.8 mg/kg by subcutaneous administration; type: functional; conditions: sc
Outline: (§5)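 Male rats castrated at 21 days old by scrotal incision under ether anaesthesia; eight groups of eight. One week later, testosterone propionate 1 mg/kg and test agent or vehicle in oil given once daily for 4 days. Testosterone and test agent were given by separate sc injections, or the test agent was given orally. Test doses 11.3–12.2 mg/kg, 10 times equimolar to finasteride 1 mg/kg.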

Rattus norvegicus [11] = assay: In vivo ventral prostate weights in juvenile castrated rats treated with testosterone propionate (11.3 mg/kg) compound, by subcutaneous administration; type: functional, Prostate gland; outline: as §5
[12] = target: T7, 3-oxo-5-alpha-steroid 4-dehydrogenase 1; assay: In vitro inhibitory activity against Steroid 5-alpha-reductase type I of rat ventral prostate (RVP); type: tissue-based, Prostate gland; outline: as §1
Rattus norvegicus [13] = assay: In vivo ventral prostate weights in juvenile castrated rats treated with testosterone propionate (1 mg/kg); type: functional, Prostate gland; outline: as §5
Rattus norvegicus [14] = assay: Mean percentage of inhibition of the T-induced hypertrophic response was calculated according to the equation %inhibition = 100 x (Ct-D)/(Ct-Cc) at a dose 12.2 mg/kg by subcutaneous administration; type: functional; conditions: sc; outline: as §5

Molecule `O=C(O)c1cccc(C=C2CCN(C(=O)C(c3ccccc3)c3ccccc3)CC2)c1` has an inhibition [1] of 49%, an inhibition [2] of 6% and an inhibition [3] of 43%. The inhibition [4] was 57%.

`O=C(O)c1ccc(C=C2CCN(C(=O)C(C3CCCCC3)C3CCCCC3)CC2)cc1` [listing 1 of 2 here] was tested, and the pIC50 [5] was 7.22 and the pIC50 [6] was 7.10.

Molecule `O=C(O)Cc1ccc(C=C2CCN(C(=O)C(C3CCCCC3)C3CCCCC3)CC2)cc1` has an inhibition [1] of 66%, an inhibition [2] of 6% and an inhibition [3] of 56%. It also gave a pIC50 [5] of 8.22.

Work on `O=C(O)Cc1ccc(C=C2CCN(C(=O)C(c3ccccc3)c3ccccc3)CC2)cc1` yielded an inhibition [3] of 63%, a pIC50 [7] of 5.35 and a pIC50 [8] of 7.12.

Molecule `O=C(O)c1ccc(OC2CCN(C(=O)N(c3ccccc3)c3ccccc3)CC2)cc1` has an inhibition [9] of 68%, an inhibition [1] of 53% and an inhibition [2] of 10%. The inhibition [3] was 50%.

With `O=C(O)Cc1ccc(C=C2CCN(C(=O)C(C3CCCCC3)C3CCCCC3)CC2)c(F)c1` [listing 1 of 2 here] the inhibition [2] was 4%.

For `CCC(=O)O[C@H]1CC[C@H]2[C@@H]3CCC4=CC(=O)CC[C@]4(C)[C@H]3CC[C@]12C.O=C(O)c1ccc(C=C2CCN(C(=O)C(C3CCCCC3)C3CCCCC3)CC2)c(F)c1`, the inhibition in vivo at 11.8 mg/kg (Rattus norvegicus [10]) was 47% and the Weight (Rattus norvegicus [11]) was 28.6 (mg of prostate) (100g of body weight)-1.

`O=C(O)c1ccc(C=C2CCN(C(=O)C(C3CCCCC3)C3CCCCC3)CC2)c(F)c1` [listing 1 of 2 here] was tested, and the inhibition [2] was 12%.

For `O=C(O)c1ccc(C=C2CCN(C(=O)C(C3CCCCC3)C3CCCCC3)CC2)c(F)c1` [listing 2 of 2 here], the pIC50 [5] was 7.96, the pIC50 [12] was 5.74 and the pIC50 [6] was 5.52.

For `CCC(=O)O[C@H]1CC[C@H]2[C@@H]3CCC4=CC(=O)CC[C@]4(C)[C@H]3CC[C@]12C` [TESTOSTERONE PROPIONATE], the Weight (Rattus norvegicus [13]) was 41.6 (mg of prostate) (100g of body weight)-1.

For `CCC(=O)O[C@H]1CC[C@H]2[C@@H]3CCC4=CC(=O)CC[C@]4(C)[C@H]3CC[C@]12C.O=C(O)Cc1ccc(C=C2CCN(C(=O)C(C3CCCCC3)C3CCCCC3)CC2)c(F)c1`, the Weight (Rattus norvegicus [11]) was 26.4 (mg of prostate) (100g of body weight)-1 and the inhibition in vivo at 12.2 mg/kg (Rattus norvegicus [14]) was 55%.

In the case of `O=C(O)c1ccc(C=C2CCN(C(=O)C(C3CCCCC3)C3CCCCC3)CC2)cc1` [listing 2 of 2 here], the inhibition [1] was 51% and the inhibition [2] was 46%.

`O=C(O)Cc1ccc(C=C2CCN(C(=O)C(C3CCCCC3)C3CCCCC3)CC2)c(F)c1` [listing 2 of 2 here] gave a pIC50 [7] of 5.49, a pIC50 [5] of 8.15 and a pIC50 [6] of 7.42.

With `O=C(O)c1ccc(C=C2CCN(C(=O)C34CC5CC(CC(C5)C3)C4)CC2)c(F)c1` the inhibition [2] was 20%, the pIC50 [7] was 5.57 and the pIC50 [5] was 6.68. The pIC50 [6] was 5.46.
